Data reported in ChEMBL document CHEMBL2346604, “Synthesis of nordihydroguaiaretic acid derivatives and their bioactivities on S. pombe and K562 cell lines” (Eur J Med Chem, 2013).
Converted amounts (≈) assume the structure as drawn. The source made the active and inactive calls. The calls are words filed in the database; no cut-off is given here.

Columns and labels:
[1] = test system: Schizosaccharomyces pombe; test: Inhibition of growth metabolism of Schizosaccharomyces pombe ACCC 20047 assessed as growth rate constant at 20 mg/L at 32 degC by TAM air microcalorimetry; type: functional
Outline: (§1)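 Cells seeded at 1×10⁶ cells/mL with compound at a range of concentrations. Heat output recorded continuously in a TAM Air isothermal microcalorimeter. Growth rate constant k taken from power-time curves. I = (k0 − kc)/k0 × 100%, and IC50 is the concentration giving I = 50%. n = 3.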

K562 [2] = test: Inhibition of growth metabolism of human K562 cells assessed as growth rate constant at 8 mg/L at 37 degC by TAM air microcalorimetry; type: functional
Outline: (§2)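 K562 cells in supplemented RPMI 1640 (10% FBS) seeded at 1×10⁶ cells/mL with compound at graded concentrations. Heat flow recorded in real time in an eight-channel isothermal microcalorimeter (TAM Air). Rate constant k derived from thermogenic growth curves. Inhibition ratio I = (k0 − kc)/k0 × 100% relative to untreated cells, and IC50 is the concentration at I = 50%. Mean ± S.D., n = 3.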

K562 [3] = test: Induction of apoptosis in human K562 cells assessed as mitochondrial transmembrane potential at 4 mg/L after 18 hrs by Rh123 staining based fluorescence spectrophotometer analysis (reference value: 788.8 +/-1.0%); type: functional
K562 [4] = test: Induction of apoptosis in human K562 cells assessed as mitochondrial transmembrane potential at 6 mg/L after 12 hrs by Rh123 staining based fluorescence spectrophotometer analysis (reference value: 668.2 +/-0.8%); type: functional
[5] = test system: Schizosaccharomyces pombe; test: Inhibitive ratio of growth metabolism of Schizosaccharomyces pombe ACCC 20047 at 40 mg/L at 32 degC by TAM air microcalorimetry (reference value: 0%); type: functional; outline: as §1
K562 [6] = test: Inhibition of growth metabolism of human K562 cells at 37 degC by TAM air microcalorimetry; type: functional, cell-based; outline: as §2
[7] = test system: Schizosaccharomyces pombe; test: Inhibitive ratio of growth metabolism of Schizosaccharomyces pombe ACCC 20047 at 380 mg/L at 32 degC by TAM air microcalorimetry (reference value: 0%); type: functional; outline: as §1
K562 [8] = test: Induction of apoptosis in human K562 cells assessed as mitochondrial transmembrane potential at 6 mg/L after 18 hrs by Rh123 staining based fluorescence spectrophotometer analysis (reference value: 788.8 +/-1.0%); type: functional
K562 [9] = test: Inhibitive ratio of growth metabolism of human K562 cells at 3 mg/L at 37 degC by TAM air microcalorimetry (reference value: 0%); type: functional; outline: as §2
K562 [10] = test: Inhibition of growth metabolism of human K562 cells assessed as growth rate constant at 6 mg/L at 37 degC by TAM air microcalorimetry; type: functional; outline: as §2
K562 [11] = test: Inhibition of growth metabolism of human K562 cells assessed as growth rate constant at 2 mg/L at 37 degC by TAM air microcalorimetry; type: functional; outline: as §2
[12] = test system: Schizosaccharomyces pombe; test: Inhibition of growth metabolism of Schizosaccharomyces pombe ACCC 20047 assessed as growth rate constant at 380 mg/L at 32 degC by TAM air microcalorimetry; type: functional; outline: as §1
K562 [13] = test: Inhibition of growth metabolism of human K562 cells assessed as growth rate constant at 5 mg/L at 37 degC by TAM air microcalorimetry; type: functional; outline: as §2
K562 [14] = test: Induction of apoptosis in human K562 cells assessed as mitochondrial transmembrane potential at 6 mg/L after 24 hrs by Rh123 staining based fluorescence spectrophotometer analysis (reference value: 277.9 +/-1.4%)
[15] = test system: Schizosaccharomyces pombe; test: Inhibitive ratio of growth metabolism of Schizosaccharomyces pombe ACCC 20047 at 80 mg/L at 32 degC by TAM air microcalorimetry (reference value: 0%); type: functional; outline: as §1
[16] = test system: Schizosaccharomyces pombe; test: Inhibition of growth metabolism of Schizosaccharomyces pombe ACCC 20047 assessed as growth rate constant at 240 mg/L at 32 degC by TAM air microcalorimetry; type: functional; outline: as §1
K562 [17] = test: Inhibitive ratio of growth metabolism of human K562 cells at 2 mg/L at 37 degC by TAM air microcalorimetry (reference value: 0%); type: functional; outline: as §2
[18] = test system: Schizosaccharomyces pombe; test: Inhibition of growth metabolism of Schizosaccharomyces pombe ACCC 20047 assessed as growth rate constant at 40 mg/L at 32 degC by TAM air microcalorimetry; type: functional; outline: as §1
K562 [19] = test: Inhibition of growth metabolism of human K562 cells assessed as growth rate constant at 4 mg/L at 37 degC by TAM air microcalorimetry; type: functional; outline: as §2
[20] = test system: Schizosaccharomyces pombe; test: Inhibition of growth metabolism of Schizosaccharomyces pombe ACCC 20047 at 32 degC by TAM air microcalorimetry; type: functional, organism-based; outline: as §1
K562 [21] = test: Inhibitive ratio of growth metabolism of human K562 cells at 4 mg/L at 37 degC by TAM air microcalorimetry (reference value: 0%); type: functional; outline: as §2
[22] = test system: Schizosaccharomyces pombe; test: Inhibition of growth metabolism of Schizosaccharomyces pombe ACCC 20047 assessed as growth rate constant at 320 mg/L at 32 degC by TAM air microcalorimetry; type: functional; outline: as §1
[23] = test system: Schizosaccharomyces pombe; test: Inhibition of growth metabolism of Schizosaccharomyces pombe ACCC 20047 assessed as growth rate constant at 160 mg/L at 32 degC by TAM air microcalorimetry; type: functional; outline: as §1
K562 [24] = test: Induction of apoptosis in human K562 cells assessed as mitochondrial transmembrane potential at 4 mg/L after 24 hrs by Rh123 staining based fluorescence spectrophotometer analysis (reference value: 277.9 +/-1.4%); type: functional
[25] = test system: Schizosaccharomyces pombe; test: Inhibition of growth metabolism of Schizosaccharomyces pombe ACCC 20047 assessed as growth rate constant at 80 mg/L at 32 degC by TAM air microcalorimetry; type: functional; outline: as §1
[26] = test system: Schizosaccharomyces pombe; test: Inhibitive ratio of growth metabolism of Schizosaccharomyces pombe ACCC 20047 at 320 mg/L at 32 degC by TAM air microcalorimetry (reference value: 0%); type: functional; outline: as §1
K562 [27] = test: Inhibitive ratio of growth metabolism of human K562 cells at 8 mg/L at 37 degC by TAM air microcalorimetry (reference value: 0%); type: functional; outline: as §2
K562 [28] = test: Induction of late apoptosis in human K562 cells assessed as cell membrane structural changes, smaller nuclear size, chromatin assembly under nuclear envelope, clear nuclear membrane structure, lipid droplets in cytoplasm, protruded cell surface with red nucleus at 4 to 6 mg/L after 12 to 24 hrs by propidium iodide staining based fluorescence microscopy; type: functional
Outline: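 K562 groups at 0, 4.0 and 6.0 mg/L were held 12, 18 or 24 h at 37 °C in 5% CO2. Cells (1 mL) were collected, washed three times in PBS, stained with propidium iodide for 5 min in the dark and washed. Morphology of membrane, nucleus, chromatin and cytoplasm was scored against untreated controls.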

K562 [29] = test: Inhibitive ratio of growth metabolism of human K562 cells at 5 mg/L at 37 degC by TAM air microcalorimetry (reference value: 0%); type: functional; outline: as §2
[30] = test system: Schizosaccharomyces pombe; test: Inhibitive ratio of growth metabolism of Schizosaccharomyces pombe ACCC 20047 at 160 mg/L at 32 degC by TAM air microcalorimetry (reference value: 0%); type: functional; outline: as §1
K562 [31] = test: Inhibitive ratio of growth metabolism of human K562 cells at 6 mg/L at 37 degC by TAM air microcalorimetry (reference value: 0%); type: functional; outline: as §2
K562 [32] = test: Inhibition of growth metabolism of human K562 cells assessed as growth rate constant at 3 mg/L at 37 degC by TAM air microcalorimetry; type: functional; outline: as §2
[33] = test system: Schizosaccharomyces pombe; test: Inhibitive ratio of growth metabolism of Schizosaccharomyces pombe ACCC 20047 at 240 mg/L at 32 degC by TAM air microcalorimetry (reference value: 0%); type: functional; outline: as §1
[34] = test system: Schizosaccharomyces pombe; test: Inhibitive ratio of growth metabolism of Schizosaccharomyces pombe ACCC 20047 at 20 mg/L at 32 degC by TAM air microcalorimetry (reference value: 0%); type: functional; outline: as §1
K562 [35] = test: Induction of apoptosis in human K562 cells assessed as mitochondrial transmembrane potential at 4 mg/L after 12 hrs by Rh123 staining based fluorescence spectrophotometer analysis (reference value: 668.2 +/-0.8%); type: functional
K562 [36] = test: Inhibition of growth metabolism of human K562 cells assessed as growth rate constant at 14 mg/L at 37 degC by TAM air microcalorimetry; type: functional; outline: as §2
K562 [37] = test: Inhibition of growth metabolism of human K562 cells assessed as growth rate constant at 12 mg/L at 37 degC by TAM air microcalorimetry; type: functional; outline: as §2
[38] = test system: Schizosaccharomyces pombe; test: Inhibitive ratio of growth metabolism of Schizosaccharomyces pombe ACCC 20047 at 400 mg/L at 32 degC by TAM air microcalorimetry (reference value: 0%); type: functional; outline: as §1
K562 [39] = test: Inhibitive ratio of growth metabolism of human K562 cells at 14 mg/L at 37 degC by TAM air microcalorimetry (reference value: 0%); type: functional; outline: as §2
[40] = test system: Schizosaccharomyces pombe; test: Inhibition of growth metabolism of Schizosaccharomyces pombe ACCC 20047 assessed as growth rate constant at 400 mg/L at 32 degC by TAM air microcalorimetry; type: functional; outline: as §1
K562 [41] = test: Inhibitive ratio of growth metabolism of human K562 cells at 12 mg/L at 37 degC by TAM air microcalorimetry (reference value: 0%); type: functional; outline: as §2

Structure (SMILES)	Activity [1] [min⁻¹]	Activity (K562 [2])	inhibition at 40 µg/mL [5] [%]	IC50 (K562 [6]) [mg/L]	Activity (K562 [10]) [×10⁻⁴ /min]	Activity (K562 [11]) [×10⁻⁴ /min]	inhibition at 80 µg/mL [15] [%]	Activity [16] [min⁻¹]	inhibition at 2 µg/mL (K562 [17]) [%]	Activity [18] [min⁻¹]	Activity (K562 [19]) [×10⁻⁴ /min]	IC50 [20] [mg/L]	inhibition at 4 µg/mL (K562 [21]) [%]	Activity [22] [min⁻¹]	Activity [23] [min⁻¹]	Activity [25] [min⁻¹]	inhibition at 320 µg/mL [26] [%]	inhibition at 8 µg/mL (K562 [27]) [%]	inhibition at 160 µg/mL [30] [%]	inhibition at 6 µg/mL (K562 [31]) [%]	also measured
COc1ccc(C[C@@H](C)[C@@H](C)Cc2ccc(OC)c(OC)c2)cc1OC [TERAMEPROCOL]	0.00401	8.5275 ×10⁻⁵ /min	8.13	5.87 (≈ 16.4 µM)	1.9712	4.7239	4.06	0.00322	-12.8	0.00407	3.9762	330 (≈ 921 µM)	5.06	0.00245	0.00392	0.00425	44.7	79.6	11.5	52.9	Activity (K562 [3]): 615.3%; Activity (K562 [4]): 477.8%; inhibition at 380 µg/mL [7]: 67.7%; Activity (K562 [8]): 331.5%; inhibition at 3 µg/mL (K562 [9]): -5.88%; Activity [12]: 0.00143 min⁻¹; Activity (K562 [13]): 2.7992 ×10⁻⁴ /min; Activity (K562 [14]): 170.7%; Activity (K562 [24]): 168%; Activity (K562 [28]): Active; inhibition at 5 µg/mL (K562 [29]): 33.2%; Activity (K562 [32]): 4.4342 ×10⁻⁴ /min; inhibition at 240 µg/mL [33]: 27.3%; inhibition at 20 µg/mL [34]: 9.48%; Activity (K562 [35]): 597.2%
COc1ccc(-c2oc(-c3ccc(OC)c(OC)c3)c(C)c2C)cc1OC	0.00427	3.0855 ×10⁻⁴ /min	-1.66	11.2 (≈ 30.5 µM)	3.1202	3.9155	-2.13	0.00346	-1.79	0.00429	4.3527	350 (≈ 950 µM)	-13.2	0.00273	0.0043	0.00431	35.3	19.8	-1.9	18.9	Activity (K562 [36]): 7.6784 ×10⁻⁵ /min; Activity (K562 [37]): 1.65 ×10⁻⁴ /min; inhibition at 400 µg/mL [38]: 73.2%; inhibition at 14 µg/mL (K562 [39]): 80%; Activity [40]: 0.00113 min⁻¹; inhibition at 12 µg/mL (K562 [41]): 57.1%; inhibition at 240 µg/mL [33]: 18%; inhibition at 20 µg/mL [34]: -1.18%
